According to ChEMBL document CHEMBL4024758, “Structure-Based Design and Discovery of New M2 Receptor Agonists” (J Med Chem, 2017):
The source made the active and inactive calls. The rule behind the calls is not given here.

Assays:
[1] = target: T1, Muscarinic acetylcholine receptor M1 (Homo sapiens, UniProt P11229); assay: Displacement of [3H]N-methyl-scopolamine bromide from human recombinant muscarinic M1 receptor expressed in HEK293T cell membranes after 1 hr by liquid scintillation counting method; format: cell-based, HEK-293T
T1 sequence (P11229 whole entry): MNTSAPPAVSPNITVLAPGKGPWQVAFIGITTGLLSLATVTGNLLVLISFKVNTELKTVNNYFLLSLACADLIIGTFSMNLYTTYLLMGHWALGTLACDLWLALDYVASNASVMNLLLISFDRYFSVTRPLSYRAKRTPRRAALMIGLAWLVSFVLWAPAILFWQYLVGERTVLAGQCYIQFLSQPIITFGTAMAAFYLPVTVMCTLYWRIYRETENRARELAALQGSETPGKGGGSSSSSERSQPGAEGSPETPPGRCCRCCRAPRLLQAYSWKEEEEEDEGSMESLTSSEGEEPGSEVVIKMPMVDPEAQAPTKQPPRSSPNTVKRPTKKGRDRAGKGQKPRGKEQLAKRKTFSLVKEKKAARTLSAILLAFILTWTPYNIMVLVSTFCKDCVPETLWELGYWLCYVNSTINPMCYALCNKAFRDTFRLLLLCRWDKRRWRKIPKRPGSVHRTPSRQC

[2] = target: Muscarinic acetylcholine receptor M3 (Homo sapiens, UniProt P20309); assay: Displacement of [3H]N-methyl-scopolamine bromide from human recombinant muscarinic M3 receptor expressed in HEK293T cell membranes after 1 hr by liquid scintillation counting method; format: cell-based, HEK-293T
Sequence of Muscarinic acetylcholine receptor M3 (P20309 whole entry): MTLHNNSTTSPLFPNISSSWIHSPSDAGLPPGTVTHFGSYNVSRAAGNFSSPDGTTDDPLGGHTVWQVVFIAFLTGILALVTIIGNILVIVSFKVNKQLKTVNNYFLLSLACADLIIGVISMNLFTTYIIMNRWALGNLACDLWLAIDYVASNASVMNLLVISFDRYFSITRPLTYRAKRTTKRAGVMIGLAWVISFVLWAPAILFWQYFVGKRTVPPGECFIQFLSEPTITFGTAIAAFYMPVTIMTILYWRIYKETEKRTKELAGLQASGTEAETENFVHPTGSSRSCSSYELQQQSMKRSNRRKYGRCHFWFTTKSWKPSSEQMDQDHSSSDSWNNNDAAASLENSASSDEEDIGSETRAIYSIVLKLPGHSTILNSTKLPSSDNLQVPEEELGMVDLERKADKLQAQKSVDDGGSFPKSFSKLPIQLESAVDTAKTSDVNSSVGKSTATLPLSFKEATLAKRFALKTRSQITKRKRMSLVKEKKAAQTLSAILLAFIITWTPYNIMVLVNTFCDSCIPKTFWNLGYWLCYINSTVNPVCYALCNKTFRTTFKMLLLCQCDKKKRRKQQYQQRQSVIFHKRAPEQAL

[3] = target: T2, Muscarinic acetylcholine receptor M2 (Homo sapiens, UniProt P08172); assay: Displacement of [3H]N-methyl-scopolamine bromide from human recombinant muscarinic M2 receptor expressed in HEK293T cell membranes after 1 hr by liquid scintillation counting method; parameters: species or system HEK-293T
T2 sequence (P08172 whole entry): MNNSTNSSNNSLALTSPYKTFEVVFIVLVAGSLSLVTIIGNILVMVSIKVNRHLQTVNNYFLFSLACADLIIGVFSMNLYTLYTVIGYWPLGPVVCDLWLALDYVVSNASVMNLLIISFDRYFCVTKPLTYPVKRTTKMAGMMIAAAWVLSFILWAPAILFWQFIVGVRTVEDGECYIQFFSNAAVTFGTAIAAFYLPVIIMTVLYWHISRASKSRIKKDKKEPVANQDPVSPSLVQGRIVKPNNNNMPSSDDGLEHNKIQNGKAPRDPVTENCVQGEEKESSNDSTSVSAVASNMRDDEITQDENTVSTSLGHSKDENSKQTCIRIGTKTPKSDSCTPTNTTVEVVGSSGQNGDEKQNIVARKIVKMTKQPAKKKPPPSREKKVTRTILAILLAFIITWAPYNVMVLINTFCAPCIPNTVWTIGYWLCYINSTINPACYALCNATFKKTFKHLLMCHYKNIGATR

[4] = target: T2, Muscarinic acetylcholine receptor M2; assay: Agonist activity at human recombinant muscarinic M2 receptor co-expressed with Galphaqi5-HA in African green monkey COS7 cells assessed as IP accumulation after 2 hrs in presence of myo-[3H]inositol by liquid scintillation counting method; format: functional
[5] = target: T3, Muscarinic acetylcholine receptor M2 (Homo sapiens) (UniProt P08172); assay: Agonist activity at human recombinant muscarinic M2 receptor co-expressed with Galphaqi5-HA in African green monkey COS7 cells assessed as IP accumulation after 2 hrs in presence of myo-[3H]inositol by liquid scintillation counting method relative to carbachol; format: functional
T3 sequence (whole entry): T2 sequence (P08172 whole entry)

[6] = target: Neuronal acetylcholine receptor; alpha4/beta2 (Homo sapiens, UniProt P17787+P43681); assay: Displacement of [3H]cytisine from alpha4beta2 nAChR expressed in human recombinant SH-SY5Y cell membranes after 120 mins
Sequence of Neuronal acetylcholine receptor; alpha4/beta2 (P17787 whole entry): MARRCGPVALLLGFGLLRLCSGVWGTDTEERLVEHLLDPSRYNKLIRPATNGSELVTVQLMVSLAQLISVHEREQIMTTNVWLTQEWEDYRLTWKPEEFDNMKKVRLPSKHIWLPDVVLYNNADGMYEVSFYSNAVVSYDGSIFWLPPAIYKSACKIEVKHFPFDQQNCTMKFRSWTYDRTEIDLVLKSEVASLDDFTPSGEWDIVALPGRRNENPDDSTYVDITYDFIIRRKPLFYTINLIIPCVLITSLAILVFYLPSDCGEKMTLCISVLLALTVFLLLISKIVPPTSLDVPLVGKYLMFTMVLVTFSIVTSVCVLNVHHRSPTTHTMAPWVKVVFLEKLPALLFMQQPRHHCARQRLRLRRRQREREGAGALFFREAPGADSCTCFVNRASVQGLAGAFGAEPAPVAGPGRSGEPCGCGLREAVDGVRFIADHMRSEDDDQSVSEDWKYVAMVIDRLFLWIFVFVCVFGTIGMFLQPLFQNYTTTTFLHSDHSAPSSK
Sequence of Neuronal acetylcholine receptor; alpha4/beta2 (P43681 whole entry): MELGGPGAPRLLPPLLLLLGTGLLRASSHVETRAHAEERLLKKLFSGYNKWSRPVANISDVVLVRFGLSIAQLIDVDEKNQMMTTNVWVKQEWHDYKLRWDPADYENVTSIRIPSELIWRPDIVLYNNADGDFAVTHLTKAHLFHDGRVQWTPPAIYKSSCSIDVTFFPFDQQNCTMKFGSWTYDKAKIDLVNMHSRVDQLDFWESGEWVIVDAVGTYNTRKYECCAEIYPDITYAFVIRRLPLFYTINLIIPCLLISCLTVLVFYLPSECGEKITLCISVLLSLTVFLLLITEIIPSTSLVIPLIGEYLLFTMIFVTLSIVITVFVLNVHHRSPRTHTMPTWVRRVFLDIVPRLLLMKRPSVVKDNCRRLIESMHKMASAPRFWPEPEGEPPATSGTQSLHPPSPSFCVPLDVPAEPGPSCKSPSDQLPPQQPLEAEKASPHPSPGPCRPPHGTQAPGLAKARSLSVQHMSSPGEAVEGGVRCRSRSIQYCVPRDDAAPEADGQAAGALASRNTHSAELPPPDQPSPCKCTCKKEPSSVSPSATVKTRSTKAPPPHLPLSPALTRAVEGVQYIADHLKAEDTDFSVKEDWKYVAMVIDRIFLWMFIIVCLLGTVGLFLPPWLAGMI

[7] = target: T3, Muscarinic acetylcholine receptor M2 (Homo sapiens); assay: Agonist activity at human recombinant muscarinic M2 receptor co-expressed with Galphaqi5-HA in African green monkey COS7 cells assessed as IP accumulation at 100 uM after 2 hrs in presence of myo-[3H]inositol by liquid scintillation counting method relative to carbachol; format: functional
[8] = target: T3, Muscarinic acetylcholine receptor M2 (Homo sapiens); assay: Agonist activity at Gi/o coupled recombinant human M2 mAChR expressed in CHO-FlpIn cells assessed as IP-one accumulation after 40 mins by HTRF assay; format: cell-based
In short: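 Stably transfected CHO-FlpIn whole cells, 20000/well, grown overnight at 37 °C with 5% CO2. Cells were washed with PBS, then held 60 min at 37 °C in HEPES stimulation buffer with 50 mM LiCl, pH 7.4. ACh or test ligand was added and incubated 40 min.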

SMILES	Ki [1] [µM]	Ki [2] [µM]	Ki [3] [µM]	EC50 [4] [µM]	Emax [5] [%]	Ki [6] [µM]	Emax [7] [%]	Activity [8]
COc1cccc2c1CC(N(C)C)CC2 (centres undefined)	2	0.83	1.2					
c1cncc(COCC2CCNC2)c1 (centres undefined)	18	36	11	29	74	0.2		
COc1cccc2c1CCC(C[N+](C)(C)C)C2 (centres undefined)	17	25	14					
COc1cccc(C#CC[N+](C)(C)C)c1	20	20	50					
C[N+](C)(C)CC#CCOC1=NOCC1	0.35	0.55	0.0049	0.00028	125			
CN(C)C1CCc2cccc(O)c2C1 (centres undefined)	> 50	28	> 50					
COc1cccc2c1CC[N+](C)(C)C2	14	24	26					
CN1CCCC(OCc2cccnc2)C1 (centres undefined)	20	42	46	50	33			
C[N+](C)(C)CCc1cccc(O)c1	20	13	14	10	44			
CN1CCC(COCc2cccnc2)C1 (centres undefined)	38	75	39	> 100			38	
COc1cccc2c1C[N+](C)(C)CC2	17	5.8	6.3					
C[N+]1(C)CCC(OCc2nccs2)C1 (centres undefined)	6.1	12	10	10	28			
CCOc1cccc(CC[N+](C)(C)C)c1	42	43	27				40	
C[N+](C)(C)CCCc1ccc2ccoc2c1	0.063	0.14	0.23	0.027	12			
COc1cccc(/C=C/C[N+](C)(C)C)c1	16	21	22					
C[N+](C)(C)CCc1cccc(Cl)c1	4.5	5.8	4.8				< 10	
CC(=O)OCC[N+](C)(C)C								inactive

SMILES	Ki [1] [µM]	Ki [2] [µM]	Ki [3] [µM]	EC50 [4] [µM]	Emax [5] [%]	Ki [6] [µM]	Emax [7] [%]	Activity [8]
COc1ccccc1C[N+](C)(C)C	26	> 50	> 50	18	51			
COc1cccc2c1CC([N+](C)(C)C)CC2 (centres undefined)	1	2	0.93					
COc1cccc(C(O)C[N+](C)(C)C)c1 (centres undefined)	13	12	29				< 10	
C[N+](C)(C)CCc1ccc2ccoc2c1	0.023	0.041	0.14	0.22	-14			
COc1cccc2c1CC(C[N+](C)(C)C)CC2 (centres undefined)	1.8	3.9	1.3					
C[N+](C)(C)C1CCc2cccc(O)c2C1 (centres undefined)	2.9	16	4.2					
COc1cccc(C(=O)C[N+](C)(C)C)c1	0.17	0.21	2.4				< 10	
COc1cccc(C2CC2C[N+](C)(C)C)c1 (centres undefined)	7.3	8.7	15					
COc1cccc2c1CCC([N+](C)(C)C)C2 (centres undefined)	2.5	4	4.4					
C[N+](C)(C)C1CCc2ccc3ccoc3c2C1 (centres undefined)	0.38	0.69	0.79	2.3	-8.3			
COc1ccccc1CC[N+](C)(C)C	4.9	4.7	5.7	9.1	21			
c1csc(COC2CCNC2)n1 (centres undefined)	4.2	4.1	6	9.9	74			
CNCCc1cccc(OC)c1	0.74	0.78	1	8.2	-12			
C[N+](C)(C)CCc1cccc(OC(F)(F)F)c1	7.8	11	9.2				< 10	
c1cncc(COC2CCCNC2)c1 (centres undefined)	10	10	17	13	60	0.0016		
COc1ccc(F)c(CC[N+](C)(C)C)c1	7.1	14	0.98	23	44			
